Measured values gathered from unrelated publications.
Target: Serine/threonine-protein kinase TAO2 (TAOK2, Homo sapiens, UniProt Q9UL54)
Sequence (Q9UL54 1-1235, as in one of the studies): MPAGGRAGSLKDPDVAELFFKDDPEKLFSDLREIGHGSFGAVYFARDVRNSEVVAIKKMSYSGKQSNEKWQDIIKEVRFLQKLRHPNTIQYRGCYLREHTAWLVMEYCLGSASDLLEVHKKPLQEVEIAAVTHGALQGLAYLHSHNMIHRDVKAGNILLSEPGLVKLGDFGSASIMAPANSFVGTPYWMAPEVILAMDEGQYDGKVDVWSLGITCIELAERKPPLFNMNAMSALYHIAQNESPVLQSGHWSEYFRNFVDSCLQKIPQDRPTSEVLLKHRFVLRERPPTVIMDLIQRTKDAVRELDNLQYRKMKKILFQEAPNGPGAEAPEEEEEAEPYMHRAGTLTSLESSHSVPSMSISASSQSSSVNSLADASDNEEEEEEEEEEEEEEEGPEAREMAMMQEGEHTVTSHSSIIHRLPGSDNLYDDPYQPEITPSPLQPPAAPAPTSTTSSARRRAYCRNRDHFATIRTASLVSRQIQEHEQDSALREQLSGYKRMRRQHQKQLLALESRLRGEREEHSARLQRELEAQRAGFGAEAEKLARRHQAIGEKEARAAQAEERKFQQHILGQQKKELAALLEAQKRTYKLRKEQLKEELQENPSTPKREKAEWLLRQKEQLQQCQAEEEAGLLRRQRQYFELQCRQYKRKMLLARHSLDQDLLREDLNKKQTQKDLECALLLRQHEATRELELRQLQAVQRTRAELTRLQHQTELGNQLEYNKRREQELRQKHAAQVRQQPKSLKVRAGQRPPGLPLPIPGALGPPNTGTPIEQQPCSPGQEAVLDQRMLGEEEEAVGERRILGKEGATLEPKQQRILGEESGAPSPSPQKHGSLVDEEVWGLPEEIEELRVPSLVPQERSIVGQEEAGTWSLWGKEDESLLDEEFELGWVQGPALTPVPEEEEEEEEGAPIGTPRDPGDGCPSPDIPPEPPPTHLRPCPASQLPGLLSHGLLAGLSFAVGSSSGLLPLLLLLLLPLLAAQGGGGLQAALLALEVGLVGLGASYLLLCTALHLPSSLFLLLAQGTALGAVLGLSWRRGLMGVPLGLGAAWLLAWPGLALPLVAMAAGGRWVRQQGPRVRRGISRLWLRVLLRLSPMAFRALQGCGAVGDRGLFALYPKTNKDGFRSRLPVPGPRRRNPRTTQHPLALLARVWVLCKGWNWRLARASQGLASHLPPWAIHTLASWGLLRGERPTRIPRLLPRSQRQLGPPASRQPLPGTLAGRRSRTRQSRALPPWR

| Compound | assay | conditions | remaining binding |
| --- | --- | --- | --- |
| F[C@@H]1CCN(c2nccc(-c3cnn4ncccc34)n2)C1 | binding | 1 µM | 100% |
| COc1ncc2cc3ccccc3nc2c1C#N | cell-free assay, competition with immobilised ligand | 5 µM | 93% |
| N[C@H]1CCN(c2nccc(-c3cnn4ncccc34)n2)C1 | binding | 1 µM | 52% |
| O=C(O)[C@H]1[C@H](Cn2nnc3ccccc3c2=O)CC[C@@H]1C(=O)c1ccc(OCCC2CCOCC2)cc1 | cell-free assay, competition with immobilised ligand | 1 µM | 100% |
| O=C(NCC1CCOCC1)c1n[nH]cc1NC(=O)c1c(F)cccc1F | binding, competition with immobilised ligand | 1 µM | 100% |
| O=C(c1ccc(Nc2nccc(-c3cc4ccccc4s3)n2)cc1)N1CCC(N2CCCC2)CC1 | binding, competition with immobilised ligand | 1 µM | 71% |
| Cc1cc(NC(=O)c2cccc(S(F)(F)(F)(F)F)c2)cc(-n2ccn3nc(-c4cccnc4)cc23)c1 | cell-free assay, competition with immobilised ligand | 1 µM | 91.3% |
| O=C(NCCCN1CCOCC1)c1ccc(Nc2ncc(Cl)c(-c3ccc(Cl)s3)n2)cc1 | binding, competition with immobilised ligand | 1 µM | 69% |
| CN(C)c1ncc(F)c(-c2cnn3ncccc23)n1 | binding | 1 µM | 79% |
| COc1ccc2c(c1)O[C@H](c1ccc(OC)c(OC)c1)C[C@@H]2NC(=O)C1(c2ccc3c(c2)OC(F)(F)O3)CC1 | cell-free assay, competition with immobilised ligand | 1 µM | 98% |
| COc1ccnn2ncc(-c3ccnc(N(C)C)n3)c12 | binding | 1 µM | 85% |
| CN(C)C(=O)Cn1cc(-c2nc([C@@](C)(c3ccc(-c4cnc(N)nc4)cc3)C3CC3)no2)cn1 | cell-free assay, competition with immobilised ligand | 1 µM | 81% |
| CCN1CCN(Cc2ccc(C(=O)Nc3ccc(C)c(Oc4ccc5c(c4)CC(=O)N5)c3)cc2C(F)(F)F)CC1 | binding, competition with immobilised ligand | 1 µM | 100% |
| COc1cnc(Nc2cccc(S(N)(=O)=O)c2)nc1N1CCN(c2ccccc2)CC1 | binding, competition with immobilised ligand | 1 µM | 86% |
| c1cnn2ncc(-c3ccnc(N4CCC45COC5)n3)c2c1 | binding | 1 µM | 71% |
| C[C@@H](c1ccc(-n2cnc3c(N)ncnc32)cc1)N1CCc2nn(C)c(Cc3ccccc3)c2C1=O | binding, competition with immobilised ligand | 0.1 µM | 70% |
| CCCCN(CCCC)C(=O)CN1C[C@H](c2cc(OC)c3c(c2)OCO3)[C@@H](C(=O)O)[C@@H]1CC(C)(C)CCC | cell-free assay, competition with immobilised ligand | 1 µM | 71.1% |
| C[C@H]1CCN(c2nccc(-c3cnn4ncccc34)n2)C1 | binding | 1 µM | 70% |
| CCc1ccccc1C(=O)Nc1n[nH]c2c(C)c(F)c(C3C(C#N)=C(C)N(C)C(C)=C3C#N)cc12 | cell-free assay, competition with immobilised ligand | 1 µM | 96% |
| O=C(c1ccc(Nc2ncc(Cl)c(-c3ccc(Cl)s3)n2)cc1)N1CCC(N2CCCC2)CC1 | binding, competition with immobilised ligand | 1 µM | 65% |
| O=S(=O)(NC1CCC(c2cc(F)ccc2F)(S(=O)(=O)c2ccc(Cl)cc2)CC1)C(F)(F)F (stereo not shown) | cell-free assay, competition with immobilised ligand | 1 µM | 100% |
| Nc1ncc2c(n1)-c1c([nH]c3ccc(C#CC4CC4)cc13)CCCC2 | binding, competition with immobilised ligand | 1 µM | 90% |
